Measured values reported in ChEMBL document CHEMBL4145586, “Hinduchelins A-D, Noncytotoxic Catechol Derivatives from Streptoalloteichus hindustanus” (J Nat Prod, 2018).
Active and inactive are the calls of the source. The rule behind the calls is not given here.

Legend:
HL-60 = test: Cytotoxicity against human HL60 cells assessed as effect on cell viability at 50 uM after 48 hrs by MTT assay; type: cell-based; details: hl-60, 48 h
A549 = test: Cytotoxicity against human A549 cells assessed as effect on cell viability at 50 uM after 48 hrs by MTT assay; type: cell-based; details: a549, 48 h
SMMC-7721 = test: Cytotoxicity against human SMMC7721 cells assessed as effect on cell viability at 50 uM after 48 hrs by MTT assay; type: cell-based; details: smmc-7721, 48 h
MCF7 = test: Cytotoxicity against human MCF7 cells assessed as effect on cell viability at 50 uM after 48 hrs by MTT assay; type: cell-based; details: mcf7, 48 h
SW480 = test: Cytotoxicity against human SW480 cells assessed as effect on cell viability at 50 uM after 48 hrs by MTT assay; type: cell-based; details: sw480, 48 h
[1] = Metal chelating activity assessed as iron-compound complex formation by measuring increase in pyoverdine production in Pseudomonas aeruginosa PAO1 at 50 uM by fluorescence assay
Procedure, shortened: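 PAO1 grown overnight in LB broth at 37 °C with shaking, then diluted to OD600 0.02 in ABTGC medium. Pyoverdine fluorescence was read on a plate reader, normalized to OD600 and reported as relative fluorescence units.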

Compound	Activity (HL-60)	Activity (A549)	Activity (SMMC-7721)	Activity (MCF7)	Activity (SW480)	Activity [1]
COc1cccc(-c2nc(C(=O)NCCc3ccccc3O)c(C)o2)c1OC	Non-Toxic	Non-Toxic	Non-Toxic	Non-Toxic	Non-Toxic	
COc1cccc(-c2nc(C(=O)NCCc3ccccc3O)c(C)o2)c1O	Non-Toxic	Non-Toxic	Non-Toxic	Non-Toxic	Non-Toxic	
COc1cccc(-c2nc(C(=O)NCCc3ccccc3)c(C)o2)c1O	Non-Toxic	Non-Toxic	Non-Toxic	Non-Toxic	Non-Toxic	Active
COc1cccc(-c2nc(C(=O)NC[C@@H](O)c3ccccc3)c(C)o2)c1OC	Non-Toxic	Non-Toxic	Non-Toxic	Non-Toxic	Non-Toxic	
